Test [1] in a line: reduced viability of SK-BR-3 breast cancer cells – cell-based, 24 h, human, pilot screen (AID 572;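 active = viability at or below 10% of carrier control in both of two separate runs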;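 note: compound exposure lasted between 18 and 24 h rather than exactly 24 h; 100% = carrier-treated control wells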). The conditions noted are these: SK-BR-3 viability, CellTiter-Glo luminescence, at 10 µM, stronger effect = lower value. In general terms: Cellular ATP, detected with luciferase, serves as a proxy for viable cell number.
Test [2] can be described thus: HUVEC growth inhibition – cell-based, human, primary screen (AID 575;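 active = viability at or below 30% in both replicate assays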;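 note: 100% = median of untreated cell wells with 0.1% DMSO on each plate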). The note with it: HUVEC proliferation, CellTiter-Glo luminescence, 72 h; at 10 µM; stronger effect = lower value. The method in brief:
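System – primary HUVEC, no more than 12 passages · Medium – Low-serum (2% FBS) EBM, supplemented · Times – 72 h exposure, 37 °C, 5% CO2, 30 min RT equilibration · Measured by – luminescent ATP assay · Read-out – % viability relative to median vehicle-well signal on each plate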

The nature of test [3]: H69AR cell proliferation blockers – human, duplicate replicates, primary screen (AID 580).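 Note: 100% = mean luminescence of untreated wells and 0% = no signal.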 The conditions noted are these: H69AR lung tumor cells viability, ATP luminescence, 72 h; at 10 µM; stronger effect = lower value.
Test [4] is described as follows: MRP1 drug-resistance reversers in H69AR cells – cell-based, doxorubicin co-treatment, pilot screen (AID 601;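 active = viability loss from added drug above about 55%, and viability with drug at most 40%, in both replicates, limit read from the data, passing the limit was not always enough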). The note with it: CellTiter-Glo, 72 h, at 10 µM; for differential viability (reversal): stronger effect = higher value.
Test [5] is described as follows: yeast transport mutant growth inhibition pilot in 384-well plates, post-Golgi transport modulator project (AID 636; in the data active = inhibition above about 31%). The conditions noted are these: absorbance 615 nm, about 18 h, stronger effect = higher value.
Test [6] in a line: growth suppression of yeast trafficking mutant, preliminary HTS, modulators of trafficking downstream of Golgi apparatus project, 1536-format plate, OD 615 nm (AID 637; in the data active = inhibition above about 30%). The note with it: yeast transport mutant growth, absorbance 615 nm, 18 h; stronger effect = higher value.
Setting [7] is: H69AR cells + 2 uM doxorubicin, measured here: viability with 2 uM doxorubicin, stronger effect = lower value.
Setting [8] is: H69AR cells, compound alone cytotoxicity.

Each structure is given as a SMILES string. Active and inactive are the calls of the source.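 Rule for the calls, unless noted: active = viability at or under a set limit in both replicates, limit being median viability minus 3 SD (cut at about 48% in these data, passing the limit was not always enough); inconclusive = at or under the limit in just one replicate; inactive = at or above the limit in both replicates.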

In general, viability refers to a read-out of living cells in per cent, often relative to untreated cells. As usually defined, the inhibition is the change of the read-out against control, counted positive when it falls. Take `Cc1cccc(CC(=O)Nc2c3c(nn2-c2cccc(Cl)c2)CS(=O)C3)c1` (centres undefined): the viability in test [1] is 104% (inactive); in test [2], 88.9% (inactive); in test [3], 85.2% (inactive); in test [4] (setting [7]), 96.1%; in test [4] (setting [8]), 85.2%. Moreover, the differential viability (reversal) in test [4] (H69AR cells + 2 uM doxorubicin) is -10.9% (inactive). Also, the inhibition in test [5] is 1.3% (inactive); in test [6], -6.72% (inactive).

Regarding `COC(=O)CNC(=O)COC(=O)c1cc(Cl)cc(Cl)c1N`, the viability in test [1] is 104% (inactive); in test [2], 96.6% (inactive); in test [3], 92.6% (inactive); in test [4] (setting [7]), 95.5%; in test [4] (setting [8]), 92.6%. Further, the differential viability (reversal) in test [4] (H69AR cells + 2 uM doxorubicin) was -2.94% (inactive). The inhibition in test [5] is 0.82% (inactive); in test [6], 45.3% (active).

`c1ccc(-c2oc3ncnc(NCCN4CCOCC4)c3c2-c2ccccc2)cc1`: the viability in test [1] was 90% (inactive); in test [2], 58.8% (inactive); in test [3] it was 73.3% (inactive); in test [4] (setting [7]), 32.9%; in test [4] (setting [8]), 73.3%. Also, the differential viability (reversal) in test [4] (H69AR cells + 2 uM doxorubicin) is 40.4% (inactive). The inhibition was -0.52% (inactive) in test [5] and -4.1% (inactive) in test [6].

For `Cc1cc(=O)n2[nH]c(-c3ccc(Cl)cc3)cc2n1`, the viability was 108% (inactive) in test [1]; 75.8% (inactive) in test [2]; 99.2% (inactive) in test [3]; 90.7% in test [4] (setting [7]); 99.2% in test [4] (setting [8]). Moreover, in test [4] (H69AR cells + 2 uM doxorubicin), the differential viability (reversal) is 8.53% (inactive). Moreover, the inhibition in test [5] was -4.66% (inactive); in test [6], 5.45% (inactive).

Take `O=C(NC1CCCCC1)c1nc2c(nnn2Cc2ccccc2Cl)c(=O)[nH]1`: the viability in test [1] was 77% (inactive); in test [2] it was 104% (inactive); in test [3], 110% (inactive); in test [4] (setting [7]), 98.4%; in test [4] (setting [8]), 110%. The differential viability (reversal) in test [4] (H69AR cells + 2 uM doxorubicin) is 12% (inactive). Besides, the inhibition in test [5] is -6.58% (inactive); in test [6], -7.58% (inactive).

As to `O=[n+]1cc(-c2ccc(F)cc2)n([O-])c2c1CCC2`, the viability in test [1] was 97% (inactive); in test [2], 100% (inactive); in test [3] it was 90.7% (inactive); in test [4] (setting [7]) it was 89.4%; in test [4] (setting [8]), 90.7%. The differential viability (reversal) in test [4] (H69AR cells + 2 uM doxorubicin) was 1.25% (inactive). Further, the results for the inhibition in test [5] and in test [6] were -1.82% (inactive) and 1.97% (inactive), respectively.

Regarding `COc1ccc(-c2oc3ncn(CCN4CCOCC4)c(=N)c3c2-c2ccc(OC)cc2)cc1`, the viability in test [1] is 82% (inactive); in test [2] it was 88.9% (inactive); in test [3], 24% (active); in test [4] (setting [7]), 21.5%; in test [4] (setting [8]) it was 24%. The differential viability (reversal) in test [4] (H69AR cells + 2 uM doxorubicin) is 2.45% (inactive). The inhibition in test [5] is -4.73% (inactive); in test [6] it was -2.55% (inactive).

With `COc1ccc(CNCC(=O)Nc2cc(C)nn2-c2nc(C)cc(C)n2)cc1OC`, the viability in test [1] was 98% (inactive); in test [2], 51.1% (inactive); in test [3], 11.9% (active); in test [4] (setting [7]), 70.1%; in test [4] (setting [8]) it was 11.9%. In addition, in test [4] (H69AR cells + 2 uM doxorubicin), the differential viability (reversal) is -58.3% (inactive). Further, the inhibition was -2.99% (inactive) in test [5] and 1.15% (inactive) in test [6].

On to `O=C(Nc1ccc(NC(=O)c2ccco2)nc1)c1cccnc1`, for which the viability was 102% (inactive) in test [1]; 121% (inactive) in test [2]; 88.7% (inactive) in test [3]; 90.6% in test [4] (setting [7]); 88.7% in test [4] (setting [8]). In addition, the differential viability (reversal) in test [4] (H69AR cells + 2 uM doxorubicin) was -1.89% (inactive). The values for the inhibition in test [5] and in test [6] were -7.4% (inactive) and 0.65% (inactive), respectively.

Regarding `O=C(CN1CCC(n2nnc3ccccc32)CC1)Nc1ccc2c(c1)CCC2`, the viability was 64% (inactive) in test [1]; 92% (inactive) in test [2]; 89.3% (inactive) in test [3]; 88.1% in test [4] (setting [7]); 89.3% in test [4] (setting [8]). Besides, the differential viability (reversal) in test [4] (H69AR cells + 2 uM doxorubicin) is 1.24% (inactive). Moreover, the values for the inhibition in test [5] and in test [6] were -8.63% (inactive) and 2% (inactive), respectively.

Regarding `Cc1ccc(OCCN2CCN(C(=O)CCC(=O)Nc3nnc(C)s3)CC2)cc1`, the viability in test [1] is 88% (inactive); in test [2] it was 118% (inactive); in test [3], 88.6% (inactive); in test [4] (setting [7]), 91.8%; in test [4] (setting [8]) it was 88.6%. Further, the differential viability (reversal) in test [4] (H69AR cells + 2 uM doxorubicin) was -3.2% (inactive). Moreover, the inhibition in test [5] was -7.03% (inactive); in test [6], 2.91% (inactive).

Take `Cc1ccc2c(c1)nnn2C1CCN(C(=O)NC23CC4CC(CC(C4)C2)C3)CC1`: the viability is 72% (inactive) in test [1]; 102% (inactive) in test [2]; 92.1% (inactive) in test [3]; 83.7% in test [4] (setting [7]); 92.1% in test [4] (setting [8]). Further, the differential viability (reversal) in test [4] (H69AR cells + 2 uM doxorubicin) is 8.39% (inactive). The inhibition in test [5] is -8.08% (inactive); in test [6] it was 0.16% (inactive).

Regarding `CC(=O)Nc1c(I)c(NC(C)=O)c(I)c(C(=O)O)c1I`, the viability in test [1] is 89% (inactive); in test [2], 98.4% (inactive); in test [3] it was 103% (inactive); in test [4] (setting [7]), 102%; in test [4] (setting [8]), 103%. The differential viability (reversal) in test [4] (H69AR cells + 2 uM doxorubicin) is 1.03% (inactive). Also, the inhibition in test [5] is -0.13% (inactive); in test [6] it was -3% (inactive).

Regarding `CCC[C@@H]1C[C@@H](C(=O)N[C@H]([C@@H](C)O)[C@H]2O[C@H](SC)[C@H](O)[C@@H](O)C2O)N(C)C1` (some centres undefined), the viability in test [1] was 128% (inactive); in test [2], 94.7% (inactive); in test [3], 89.7% (inactive); in test [4] (setting [7]), 80%; in test [4] (setting [8]) it was 89.7%. For the same compound, the differential viability (reversal) in test [4] (H69AR cells + 2 uM doxorubicin) was 9.67% (inactive). In addition, the inhibition in test [5] is 0.52% (inactive); in test [6], 15.7% (inactive).

As for `Cc1ccccc1-n1nnc2c(=O)oc3ccccc3c21`, the viability in test [1] is 99.5% (inactive); in test [2], 64.9% (inactive); in test [3] it was 85.8% (inactive); in test [4] (setting [7]), 84.5%; in test [4] (setting [8]) it was 85.8%. For the same compound, in test [4] (H69AR cells + 2 uM doxorubicin), the differential viability (reversal) is 1.29% (inactive). The inhibition in test [5] is -4.47% (inactive); in test [6], 5.83% (inactive).

On to `CC(C)Cc1ccc(C(C)C(=O)O)cc1` (centres undefined), for which the viability in test [1] was 99% (inactive); in test [2], 84.3% (inactive); in test [3], 97.8% (inactive); in test [4] (setting [7]) it was 92.3%; in test [4] (setting [8]), 97.8%. The differential viability (reversal) in test [4] (H69AR cells + 2 uM doxorubicin) is 5.44% (inactive). Also, the inhibition in test [5] is -1.95% (inactive); in test [6] it was 7.17% (inactive).

Consider `COc1ccc(N=C2C(=O)Nc3ccccc32)cc1`, for which the viability was 103% (inactive) in test [1]; 66.7% (inactive) in test [2]; 75.4% (inactive) in test [3]; 79.5% in test [4] (setting [7]); 75.4% in test [4] (setting [8]). Further, the differential viability (reversal) in test [4] (H69AR cells + 2 uM doxorubicin) was -4.16% (inactive). Further, the inhibition in test [5] is -0.4% (inactive); in test [6], -1.45% (inactive).

Turning to `COc1ccc(CN(C2CCCC2)S(=O)(=O)c2ccc(-n3cnnn3)cc2)cc1OC`, the viability in test [1] was 71% (inactive); in test [2], 80.5% (inactive); in test [3] it was 81.6% (inactive); in test [4] (setting [7]), 95.6%; in test [4] (setting [8]) it was 81.6%. The differential viability (reversal) in test [4] (H69AR cells + 2 uM doxorubicin) was -14% (inactive). The inhibition in test [5] is -7.12% (inactive); in test [6], 0.81% (inactive).

Source of the values: PubChem BioAssay.
